The results in this text go back to ChEMBL document CHEMBL1128406, “Effects of tubercidin and its 5'-O-methyl ether on adenosine receptors and mediator release functions in mast cells” (1995).

Assay [1] deals with CHO-K1-BH4. Briefly: Compound is tested for cytotoxicity in Chinese hamster ovary cells (CHO-K1-BH4) in the absence of S-9 microsome fraction at concentration 0.17 micro M. Format: functional, Cricetulus griseus. In outline:
(§1)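 CHO-K1-BH4 cells exposed to the test article for 5 h with no exogenous S-9 microsome fraction, then given an overnight recovery period without compound. Relative cytotoxicity was scored afterwards, following the contract lab's CYT/CHO protocol.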

Assay [2] deals with CHO-K1-BH4. Nature of the assay: Compound is tested for cytotoxicity in Chinese hamster ovary cells (CHO-K1-BH4) in the absence of S-9 microsome fraction at concentration 1.1 micro M. The class given is functional, Cricetulus griseus. In outline:
as §1

Assay [3] deals with CHO-K1-BH4. Nature of the assay: Compound is tested for cytotoxicity in Chinese hamster ovary cells (CHO-K1-BH4) in the absence of S-9 microsome fraction at concentration 11 micro M. Format: functional, Cricetulus griseus. In outline:
as §1

The subject of assay [4] is CHO-K1-BH4. Briefly: Compound is tested for cytotoxicity in Chinese hamster ovary cells (CHO-K1-BH4) in the absence of S-9 microsome fraction at concentration 1136 micro M. Format: functional, Cricetulus griseus. In short, it runs like this: as §1
In assay [5] the test system is CHO-K1-BH4. Nature of the assay: Compound is tested for cytotoxicity in Chinese hamster ovary cells (CHO-K1-BH4) in the presence of S-9 microsome fraction at concentration 0.17 micro M. Format: functional, Cricetulus griseus. In short, it runs like this: (§2)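 CHO-K1-BH4 cells exposed to the test article for 5 h with an S-9 microsome fraction present, then given an overnight compound-free recovery period. Relative cytotoxicity was assessed after recovery.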

The subject of assay [6] is CHO-K1-BH4. Nature of the assay: Compound is tested for cytotoxicity in Chinese hamster ovary cells (CHO-K1-BH4) in the presence of S-9 microsome fraction at concentration 1.1 micro M. Format: functional, Cricetulus griseus. In short, it runs like this: as §2
The test system of assay [7] is CHO-K1-BH4. Briefly: Compound is tested for cytotoxicity in Chinese hamster ovary cells (CHO-K1-BH4) in the presence of S-9 microsome fraction at concentration 11 micro M. The class given is functional, Cricetulus griseus. In short, it runs like this:
as §2

In assay [8] the test system is CHO-K1-BH4. Briefly: Compound is tested for cytotoxicity in Chinese hamster ovary cells (CHO-K1-BH4) in the presence of S-9 microsome fraction at concentration 1136 micro M. Format: functional, Cricetulus griseus. In outline:
as §2

Assay [9] deals with CHO-K1-BH4. Nature of the assay: Compound is tested for cytotoxicity in Chinese hamster ovary cells (CHO-K1-BH4) in the presence of S-9 microsome fraction at concentration 114 micro M. Format: functional, Cricetulus griseus. In outline: as §2
For assay [10], the system named is CHO-K1-BH4. Briefly: Compound is tested for cytotoxicity in Chinese hamster ovary cells (CHO-K1-BH4) in the absence of S-9 microsome fraction at concentration 0.1*10e-4 micro M. Format: functional, Cricetulus griseus. In outline:
(§3)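 CHO-K1-BH4 cells exposed to test article for 5 h, with or without exogenous S-9 microsome fraction, then recovered overnight without compound before relative cytotoxicity was scored.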

In assay [11] the test system is CHO-K1-BH4. Nature of the assay: Compound is tested for cytotoxicity in Chinese hamster ovary cells (CHO-K1-BH4) in the absence of S-9 microsome fraction at concentration 1.1*10e-4 micro M. The class given is functional, Cricetulus griseus. In short, it runs like this: as §3
Assay [12] relates to CHO-K1-BH4. Nature of the assay: Compound is tested for cytotoxicity in Chinese hamster ovary cells (CHO-K1-BH4) in the absence of S-9 microsome fraction at concentration 11.4*10e-4 micro M. Format: functional, Cricetulus griseus. In short, it runs like this: as §3
Assay [13] relates to CHO-K1-BH4. Briefly: Compound is tested for cytotoxicity in Chinese hamster ovary cells (CHO-K1-BH4) in the absence of S-9 microsome fraction at concentration 114*10e-4 micro M. The class given is functional, Cricetulus griseus. In short, it runs like this: as §3
In assay [14] the test system is CHO-K1-BH4. Nature of the assay: Compound is tested for cytotoxicity in Chinese hamster ovary cells (CHO-K1-BH4) in the absence of S-9 microsome fraction at concentration 9 micro M. The class given is functional, Cricetulus griseus. In outline:
as §3

Assay [15] relates to CHO-K1-BH4. Briefly: Compound is tested for cytotoxicity in Chinese hamster ovary cells (CHO-K1-BH4) in the presence of S-9 microsome fraction at concentration 0.1*10e-4 micro M. Format: functional, Cricetulus griseus. In short, it runs like this:
as §3

Assay [16] concerns CHO-K1-BH4. Nature of the assay: Compound is tested for cytotoxicity in Chinese hamster ovary cells (CHO-K1-BH4) in the presence of S-9 microsome fraction at concentration 1.1*10e-4 micro M. The class given is functional, Cricetulus griseus. In outline:
as §3

Assay [17] deals with CHO-K1-BH4. Nature of the assay: Compound is tested for cytotoxicity in Chinese hamster ovary cells (CHO-K1-BH4) in the presence of S-9 microsome fraction at concentration 11.4*10e-4 micro M. The class given is functional, Cricetulus griseus. In outline: as §3
Assay [18] deals with CHO-K1-BH4. Nature of the assay: Compound is tested for cytotoxicity in Chinese hamster ovary cells (CHO-K1-BH4) in the presence of S-9 microsome fraction at concentration 114*10e-4 micro M. Format: functional, Cricetulus griseus. In outline: as §3
For a further assay, the species on record is Mus musculus. Briefly: Compound is evaluated for the ability to inhibit the passive cutaneous anaphylaxis (PCA) reaction in mouse in presence of Ag. Format: functional.
Assay [19] has as its system CHO-K1-BH4. Nature of the assay: Compound is tested for cytotoxicity in Chinese hamster ovary cells (CHO-K1-BH4) in the absence of S-9 microsome fraction at concentration 0 micro M. The class given is functional, Cricetulus griseus. In outline:
as §1

The test system of assay [20] is CHO-K1-BH4. Briefly: Compound is tested for cytotoxicity in Chinese hamster ovary cells (CHO-K1-BH4) in the absence of S-9 microsome fraction at concentration 0.4 micro M. Format: functional, Cricetulus griseus. In outline: as §1
For assay [21], the system named is CHO-K1-BH4. Nature of the assay: Compound is tested for cytotoxicity in Chinese hamster ovary cells (CHO-K1-BH4) in the absence of S-9 microsome fraction at concentration 3.7 micro M. The class given is functional, Cricetulus griseus. In outline:
as §1

Assay [22] deals with CHO-K1-BH4. Briefly: Compound is tested for cytotoxicity in Chinese hamster ovary cells (CHO-K1-BH4) in the absence of S-9 microsome fraction at concentration 360 micro M. The class given is functional, Cricetulus griseus. In outline:
as §1

The subject of assay [23] is CHO-K1-BH4. Nature of the assay: Compound is tested for cytotoxicity in Chinese hamster ovary cells (CHO-K1-BH4) in the absence of S-9 microsome fraction at concentration 37 micro M. Format: functional, Cricetulus griseus. In short, it runs like this:
as §1

The subject of assay [24] is CHO-K1-BH4. Nature of the assay: Compound is tested for cytotoxicity in Chinese hamster ovary cells (CHO-K1-BH4) in the presence of S-9 microsome fraction at concentration 3.7 micro M. The class given is functional, Cricetulus griseus. In outline: as §2
The test system of assay [25] is CHO-K1-BH4. Nature of the assay: Compound is tested for cytotoxicity in Chinese hamster ovary cells (CHO-K1-BH4) in the presence of S-9 microsome fraction at concentration 360 micro M. The class given is functional, Cricetulus griseus. In short, it runs like this:
as §2

Assay [26] concerns CHO-K1-BH4. Briefly: Compound is tested for cytotoxicity in Chinese hamster ovary cells (CHO-K1-BH4) in the presence of S-9 microsome fraction at concentration 37 micro M. Format: functional, Cricetulus griseus. In outline: as §2

On to `Nc1ncnc2c1ncn2[C@@H]1O[C@H](CO)[C@@H](O)[C@H]1O` [ADENOSINE], for which the Inhibition (usually how much of the control response was suppressed) with CHO-K1-BH4 [1] stood at 0%; with CHO-K1-BH4 [2], 22%; in the assay with CHO-K1-BH4 [3], 19%; in the assay with CHO-K1-BH4 [4], 43%; in the assay on CHO-K1-BH4 [5], 0.04%; in the assay on CHO-K1-BH4 [6], 8%. Further, the figures for the Inhibition in the assay with CHO-K1-BH4 [7], in the assay with CHO-K1-BH4 [8] and with CHO-K1-BH4 [9] were 0%, 7% and 0%, respectively.

Consider `Nc1ncnc2c1ccn2[C@@H]1O[C@H](CO)[C@@H](O)[C@H]1O` [TUBERCIDIN], for which the Inhibition stood at 10% in the assay with CHO-K1-BH4 [10]; 16% in the assay with CHO-K1-BH4 [11]; 92% in the assay with CHO-K1-BH4 [12]; 100% with CHO-K1-BH4 [13]; 11% in the assay with CHO-K1-BH4 [14]; 4% in the assay with CHO-K1-BH4 [15]. Further, the Inhibition in the assay with CHO-K1-BH4 [16] was 9%; in the assay on CHO-K1-BH4 [17], 80%; in the assay on CHO-K1-BH4 [18] it was 100%. For the same compound, the grade in the assay listed under Mus musculus worked out at 1.17.

Consider `COC[C@H]1OC(n2ccc3c(N)ncnc32)[C@H](O)[C@@H]1O` (stereo partly drawn), for which the Inhibition in the assay with CHO-K1-BH4 [19] was 0%; in the assay on CHO-K1-BH4 [20] it was 0%; in the assay with CHO-K1-BH4 [21], 12%; with CHO-K1-BH4 [22], 37%; in the assay on CHO-K1-BH4 [23], 30%; in the assay on CHO-K1-BH4 [24], 2%. In addition, the Inhibition was found to be 99% with CHO-K1-BH4 [25] and 36% with CHO-K1-BH4 [26]. For the same compound, the grade in the assay listed under Mus musculus is 1.75.
